Test results taken from ChEMBL document CHEMBL1629690, “Development of hexadecyloxypropyl tenofovir (CMX157) for treatment of infection caused by wild-type and nucleoside/nucleotide-resistant HIV” (Antimicrob Agents Chemother, 2010).

Assays:
[1] = test system: Human immunodeficiency virus 1; test: Antiviral activity against HIV1 isolate 215 harboring reverse transcriptase D67N/K70E mutant gene by phenosense assay relative to wild type; format: functional
In short: (§1)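 PhenoSense HIV recombinant virus assay: patient-derived HIV-1 with major NRTI resistance mutations tested against increasing drug concentrations to give inhibition curves. EC50 is the concentration giving 50% inhibition. Fold change is the test recombinant EC50 divided by the EC50 of a drug-sensitive wild-type reference virus. Panel of 30 NRTI-resistant isolates plus two wild-type viruses.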

[2] = test system: Human immunodeficiency virus 1; test: Antiviral activity against HIV1 isolate 180 harboring reverse transcriptase K65R mutant gene obtained as site-directed mutant of NL4-3 by phenosense assay; format: functional, organism-based; details: Human immunodeficiency virus 1, isolate 180
In short: (§2)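 Recombinant-virus PhenoSense HIV assay run on a panel of 30 NRTI-resistant HIV-1 mutants and two wild-type viruses. Each virus is tested across increasing drug concentrations to give an inhibition curve and EC50. Fold change is the test recombinant EC50 divided by the EC50 of the drug-sensitive wild-type reference virus.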

[3] = test system: Human immunodeficiency virus 1; test: Antiviral activity against HIV1 isolate 206 harboring reverse transcriptase D67N/K70R mutant gene by phenosense assay relative to wild type; format: functional; in short: as §1
[4] = test system: Human immunodeficiency virus 1; test: Antiviral activity against HIV1 isolate 069 harboring reverse transcriptase D67E/T69SSG/V75M/M184V/L210W/T215Y mutant gene by phenosense assay; format: functional, organism-based; details: Human immunodeficiency virus 1, isolate 069; in short: as §2
[5] = test system: Human immunodeficiency virus 1; test: Antiviral activity against HIV1 isolate 217 harboring reverse transcriptase D67N/K70E/M184V mutant gene by phenosense assay; format: functional, organism-based; details: Human immunodeficiency virus 1, isolate 217; in short: as §1
[6] = test system: Human immunodeficiency virus 1; test: Antiviral activity against HIV1 isolate 192 harboring reverse transcriptase M41L/T215Y mutant gene by phenosense assay; format: functional, organism-based; details: Human immunodeficiency virus 1, isolate 192; in short: as §2
[7] = test system: Human immunodeficiency virus 1; test: Antiviral activity against HIV1 isolate 063 harboring reverse transcriptase M41L/D67N/K70R/M184V/L210W/T215Y/K219E mutant gene by phenosense assay relative to wild type; format: functional; in short: as §2
[8] = test system: Human immunodeficiency virus 1; test: Antiviral activity against HIV1 isolate 166 harboring reverse transcriptase L74V mutant gene obtained as site-directed mutant of NL4-3 by phenosense assay; format: functional, organism-based; details: Human immunodeficiency virus 1, isolate 166; in short: as §2
[9] = test system: Human immunodeficiency virus 1; test: Antiviral activity against HIV1 isolate 060 harboring reverse transcriptase M41L/D67N/K70R/L210W/T215Y/K219E mutant gene by phenosense assay relative to wild type; format: functional; in short: as §2
[10] = test system: Human immunodeficiency virus 1; test: Antiviral activity against HIV1 isolate 211 harboring reverse transcriptase D67N/K70R/T215F/K219E/M184V mutant gene by phenosense assay; format: functional, organism-based; details: Human immunodeficiency virus 1, isolate 211; in short: as §1
[11] = test system: Human immunodeficiency virus 1; test: Antiviral activity against HIV1 isolate 160 harboring reverse transcriptase S68G/V75(I/T)/F77L/Y115F/F116Y /Q151M mutant gene by phenosense assay relative to wild type; format: functional; in short: as §2
[12] = test system: Human immunodeficiency virus 1; test: Antiviral activity against HIV1 isolate 217 harboring reverse transcriptase D67N/K70E/M184V mutant gene by phenosense assay relative to wild type; format: functional; in short: as §1
[13] = test system: Human immunodeficiency virus 1; test: Antiviral activity against HIV1 isolate 194 harboring reverse transcriptase M41L/T215Y/M184V mutant gene by phenosense assay; format: functional, organism-based; details: Human immunodeficiency virus 1, isolate 194; in short: as §2
[14] = test system: Human immunodeficiency virus 1; test: Antiviral activity against HIV1 isolate 066 harboring reverse transcriptase 184V mutant gene by phenosense assay relative to wild type; format: functional; in short: as §2
[15] = test system: Human immunodeficiency virus 1; test: Antiviral activity against HIV1 isolate 157 harboring reverse transcriptase L74V/M184V mutant gene by phenosense assay relative to wild type; format: functional; in short: as §2
[16] = test system: Human immunodeficiency virus 1; test: Antiviral activity against HIV1 isolate 203 harboring reverse transcriptase M41L/L210W/T215Y/M184V mutant gene by phenosense assay relative to wild type; format: functional; in short: as §1
[17] = test system: Human immunodeficiency virus 1; test: Antiviral activity against HIV1 isolate 061 harboring reverse transcriptase M41L/D67N/K70R/M184V/L210W/T215Y/K219E mutant gene by phenosense assay; format: functional, organism-based; details: Human immunodeficiency virus 1, isolate 061; in short: as §2
[18] = test system: Human immunodeficiency virus 1; test: Antiviral activity against HIV1 isolate 071 harboring reverse transcriptase 65R/S68N/184V mutant gene by phenosense assay relative to wild type; format: functional; in short: as §2
[19] = test system: Human immunodeficiency virus 1; test: Antiviral activity against HIV1 isolate 185 harboring reverse transcriptase T215Y mutant gene by phenosense assay; format: functional, organism-based; details: Human immunodeficiency virus 1, isolate 185; in short: as §2
[20] = test system: Human immunodeficiency virus 1; test: Antiviral activity against HIV1 isolate 188 harboring reverse transcriptase T215Y/M184V mutant gene by phenosense assay relative to wild type; format: functional; in short: as §2
[21] = test system: Human immunodeficiency virus 1; test: Antiviral activity against HIV1 isolate 162 harboring reverse transcriptase A62V/V75I/F77L/Y115F/F116Y/Q151M/M184V mutant gene by phenosense assay; format: functional, organism-based; details: Human immunodeficiency virus 1, isolate 162; in short: as §2
[22] = test system: Human immunodeficiency virus 1; test: Antiviral activity against HIV1 isolate 201 harboring reverse transcriptase M41L/L210W/T215Y mutant gene by phenosense assay relative to wild type; format: functional; in short: as §1
[23] = test system: Human immunodeficiency virus 1; test: Antiviral activity against HIV1 isolate 061 harboring reverse transcriptase M41L/D67N/K70R/M184V/L210W/T215Y/K219E mutant gene by phenosense assay relative to wild type; format: functional; in short: as §2
[24] = test system: Human immunodeficiency virus 1; test: Antiviral activity against HIV1 isolate 211 harboring reverse transcriptase D67N/K70R/T215F/K219E/M184V mutant gene by phenosense assay relative to wild type; format: functional; in short: as §1
[25] = test system: Human immunodeficiency virus 1; test: Antiviral activity against HIV1 isolate 153 harboring reverse transcriptase L74V mutant gene by phenosense assay; format: functional, organism-based; details: Human immunodeficiency virus 1, isolate 153; in short: as §2
[26] = test system: Human immunodeficiency virus 1; test: Antiviral activity against HIV1 isolate 157 harboring reverse transcriptase L74V/M184V mutant gene by phenosense assay; format: functional, organism-based; details: Human immunodeficiency virus 1, isolate 157; in short: as §2
[27] = test system: Human immunodeficiency virus 1; test: Antiviral activity against HIV1 isolate 212 harboring reverse transcriptase L210W/T215Y mutant gene by phenosense assay relative to wild type; format: functional; in short: as §1
[28] = test system: Human immunodeficiency virus 1; test: Antiviral activity against HIV1 isolate 060 harboring reverse transcriptase M41L/D67N/K70R/L210W/T215Y/K219E mutant gene by phenosense assay; format: functional, organism-based; details: Human immunodeficiency virus 1, isolate 060; in short: as §2
[29] = test system: Human immunodeficiency virus 1; test: Antiviral activity against HIV1 isolate 220 harboring reverse transcriptase K70E/M184V mutant gene by phenosense assay; format: functional, organism-based; details: Human immunodeficiency virus 1, isolate 220; in short: as §1
[30] = test system: Human immunodeficiency virus 1; test: Antiviral activity against HIV1 isolate 057 expressing wild type reverse transcriptase gene by phenosense assay; format: functional, organism-based; details: Human immunodeficiency virus 1, isolate 057
In short: (§3)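 In the PhenoSense recombinant virus assay, virus was tested against increasing drug concentrations. EC50 came from the inhibition curve and was compared with a drug-sensitive reference virus.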

[31] = test system: Human immunodeficiency virus 1; test: Antiviral activity against HIV1 isolate 067 harboring reverse transcriptase A62V/D67G/T69SVG/V75I/T215I mutant gene by phenosense assay; format: functional, organism-based; details: Human immunodeficiency virus 1, isolate 067; in short: as §2
[32] = test system: Human immunodeficiency virus 1; test: Antiviral activity against HIV1 isolate 212 harboring reverse transcriptase L210W/T215Y mutant gene by phenosense assay; format: functional, organism-based; details: Human immunodeficiency virus 1, isolate 212; in short: as §1
[33] = test system: Human immunodeficiency virus 1; test: Antiviral activity against HIV1 isolate 067 harboring reverse transcriptase A62V/D67G/T69SVG/V75I/T215I mutant gene by phenosense assay relative to wild type; format: functional; in short: as §2
[34] = test system: Human immunodeficiency virus 1; test: Antiviral activity against HIV1 isolate 194 harboring reverse transcriptase M41L/T215Y/M184V mutant gene by phenosense assay relative to wild type; format: functional; in short: as §2
[35] = test system: Human immunodeficiency virus 1; test: Antiviral activity against HIV1 isolate 056 expressing wild type reverse transcriptase gene by phenosense assay; format: functional, organism-based; details: Human immunodeficiency virus 1, isolate 056; in short: as §3
[36] = test system: Human immunodeficiency virus 1; test: Antiviral activity against HIV1 isolate 220 harboring reverse transcriptase K70E/M184V mutant gene by phenosense assay relative to wild type; format: functional; in short: as §1

Compound | fold change (FC) [1] | EC50 [2] [nM] | fold change (FC) [3] | EC50 [4] [nM] | EC50 [5] [nM] | EC50 [6] [nM] | fold change (FC) [7] | EC50 [8] [nM] | fold change (FC) [9] | EC50 [10] [nM] | fold change (FC) [11] | fold change (FC) [12] | EC50 [13] [nM] | fold change (FC) [14] | fold change (FC) [15] | fold change (FC) [16] | EC50 [17] [nM] | fold change (FC) [18] | EC50 [19] [nM] | fold change (FC) [20] | further results
Cc1cn([C@H]2C=C[C@@H](CO)O2)c(=O)[nH]c1=O [STAVUDINE] | 0.94 | 830 | 1.3 | 6800 | 420 | 840 | 2.3 | 630 | 3.1 | 790 | 9.3 | 0.7 | 860 | 0.77 | 0.71 | 1.5 | 2400 | 0.99 | 830 | 1.1 | EC50 [21]: 4200 nM; fold change (FC) [22]: 1.8; fold change (FC) [23]: 2.6; fold change (FC) [24]: 1.3; EC50 [25]: 600 nM; EC50 [26]: 420 nM; fold change (FC) [27]: 1.6; EC50 [28]: 2800 nM; EC50 [29]: 390 nM; EC50 [30]: 480 nM; EC50 [31]: 6400 nM; EC50 [32]: 940 nM; fold change (FC) [33]: 11; fold change (FC) [34]: 1.5; EC50 [35]: 510 nM; fold change (FC) [36]: 0.65
C[C@H](Cn1cnc2c(N)ncnc21)OCP(=O)(O)O [TENOFOVIR ANHYDROUS] | 0.96 | 1600 | 2.6 | 3600 | 500 | 1400 | 2.2 | 540 | 4 | 700 | 2.3 | 0.64 | 1000 | 0.69 | 0.29 | 0.97 | 2000 | 1.2 | 1800 | 0.81 | EC50 [21]: 1100 nM; fold change (FC) [22]: 3; fold change (FC) [23]: 2.2; fold change (FC) [24]: 0.91; EC50 [25]: 480 nM; EC50 [26]: 230 nM; fold change (FC) [27]: 1.3; EC50 [28]: 3600 nM; EC50 [29]: 470 nM; EC50 [30]: 650 nM; EC50 [31]: 17000 nM; EC50 [32]: 1000 nM; fold change (FC) [33]: 22; fold change (FC) [34]: 1.3; EC50 [35]: 610 nM; fold change (FC) [36]: 0.61
CCCCCCCCCCCCCCCCOCCCOP(=O)(O)CO[C@H](C)Cn1cnc2c(N)ncnc21 [TENOFOVIR EXALIDEX] | 1.2 | 4.7 | 3 | 11 | 1.5 | 3.9 | 2.8 | 1.5 | 3.3 | 1.9 | 2 | 0.78 | 2.9 | 0.73 | 0.36 | 1 | 6.1 | 1.5 | 5 | 0.9 | EC50 [21]: 3.1 nM; fold change (FC) [22]: 3.5; fold change (FC) [23]: 2.1; fold change (FC) [24]: 1; EC50 [25]: 1.2 nM; EC50 [26]: 0.66 nM; fold change (FC) [27]: 1.5; EC50 [28]: 9.6 nM; EC50 [29]: 1.3 nM; EC50 [30]: 1.6 nM; EC50 [31]: 57 nM; EC50 [32]: 2.8 nM; fold change (FC) [33]: 31; fold change (FC) [34]: 1.6; EC50 [35]: 1.7 nM; fold change (FC) [36]: 0.71
